Reference: ChEMBL document CHEMBL1129267, “Aryl 1-but-3-ynyl-4-phenyl-1,2,3,6-tetrahydropyridines as potential antipsychotic agents: synthesis and structure-activity relationships” (J Med Chem, 1996)

Legend:
D(2) dopamine receptor [1] = target: T1, D(2) dopamine receptor (Rattus norvegicus, UniProt P61169); test: Compound was evaluated for their affinity against dopamine receptor D2 by displacing [3H]-spiperone in rat striatal membrane; format: cell membranes, Striatum
Outline: (§1)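 Rat striatal membranes; [³H]spiperone 0.2 nM final; nonspecific binding defined with (+)-butaclamol 1.0 µM final. Four to six concentrations, each run in triplicate; Ki obtained by nonlinear regression analysis.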

Mus musculus [2] = test: (§2) Compound was tested for the inhibition of locomotor activity (LMA)by administering Intraperitoneally in mouse.; format: functional; settings: ip
Outline: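 Mice dosed ip, then tested immediately for 1 h in darkened cylindrical photobeam chambers. Percent inhibition of locomotor activity relative to vehicle-treated animals; ED50 derived from three to six doses, n = 6-18 animals/dose.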

Rattus norvegicus [3] = test: In vivo inhibition of locomotor activity in the rat following p.o. administration.; format: functional; settings: po
D(2) dopamine receptor [4] = target: T1, D(2) dopamine receptor; test: Binding affinity at Dopamine receptor D2 in rat striatal membrane by [3H]spiperone displacement.; format: cell membranes, Striatum; outline: as §1
Mus musculus [5] = test: as §2; format: functional; settings: ip; remark: listed apart in the source
[6] = target: T2, Adrenergic receptor alpha-1 (Rattus norvegicus, UniProt P15823+P23944+P43140); test: Binding affinity against Alpha-1 adrenergic receptor using radioligand [3H]prazosin binding assay.; format: protein assay
T2 sequence (P15823 whole entry): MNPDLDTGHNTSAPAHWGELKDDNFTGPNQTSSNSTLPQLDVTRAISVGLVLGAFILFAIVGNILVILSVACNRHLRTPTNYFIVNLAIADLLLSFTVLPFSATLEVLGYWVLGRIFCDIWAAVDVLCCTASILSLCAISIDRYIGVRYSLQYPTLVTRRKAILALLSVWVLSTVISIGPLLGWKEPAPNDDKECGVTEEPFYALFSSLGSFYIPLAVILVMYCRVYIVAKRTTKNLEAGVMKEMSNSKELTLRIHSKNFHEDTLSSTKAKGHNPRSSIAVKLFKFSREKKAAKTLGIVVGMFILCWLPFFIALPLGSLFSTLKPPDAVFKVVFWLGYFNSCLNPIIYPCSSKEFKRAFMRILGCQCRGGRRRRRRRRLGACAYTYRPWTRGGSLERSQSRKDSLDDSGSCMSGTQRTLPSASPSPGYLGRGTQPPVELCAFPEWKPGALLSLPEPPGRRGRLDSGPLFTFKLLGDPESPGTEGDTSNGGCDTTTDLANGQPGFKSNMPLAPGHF
T2 sequence (P23944 whole entry): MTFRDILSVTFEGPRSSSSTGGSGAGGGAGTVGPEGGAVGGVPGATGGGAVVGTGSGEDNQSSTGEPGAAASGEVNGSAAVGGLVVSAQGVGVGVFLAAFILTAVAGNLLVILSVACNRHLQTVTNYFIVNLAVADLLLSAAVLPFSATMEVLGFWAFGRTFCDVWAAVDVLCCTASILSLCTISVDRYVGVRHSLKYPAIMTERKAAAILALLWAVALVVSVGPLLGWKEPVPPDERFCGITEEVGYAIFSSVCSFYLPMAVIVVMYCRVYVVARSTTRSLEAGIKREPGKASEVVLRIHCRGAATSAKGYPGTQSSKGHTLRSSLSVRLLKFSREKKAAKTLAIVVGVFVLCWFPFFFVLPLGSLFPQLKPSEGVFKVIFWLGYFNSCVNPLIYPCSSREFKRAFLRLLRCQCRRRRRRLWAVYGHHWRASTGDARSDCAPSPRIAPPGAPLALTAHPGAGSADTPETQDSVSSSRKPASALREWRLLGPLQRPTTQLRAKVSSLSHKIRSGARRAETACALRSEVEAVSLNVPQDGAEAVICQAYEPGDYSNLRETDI
T2 sequence (P43140 whole entry): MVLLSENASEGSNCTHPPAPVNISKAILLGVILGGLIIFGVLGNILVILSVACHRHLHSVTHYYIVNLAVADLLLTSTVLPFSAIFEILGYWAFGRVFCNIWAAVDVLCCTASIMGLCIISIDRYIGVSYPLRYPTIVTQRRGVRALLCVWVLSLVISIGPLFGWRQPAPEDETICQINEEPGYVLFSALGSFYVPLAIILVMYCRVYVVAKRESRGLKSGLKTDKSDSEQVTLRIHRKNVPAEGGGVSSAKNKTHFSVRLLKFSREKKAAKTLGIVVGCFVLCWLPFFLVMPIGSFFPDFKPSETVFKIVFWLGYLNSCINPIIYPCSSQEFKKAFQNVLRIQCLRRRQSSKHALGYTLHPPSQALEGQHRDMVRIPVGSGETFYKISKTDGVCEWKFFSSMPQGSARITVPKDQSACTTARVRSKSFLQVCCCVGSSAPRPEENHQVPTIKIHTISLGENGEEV
Outline: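 Inhibition of [³H]prazosin (0.1 nM final) binding in rat cortex membranes; phentolamine (10 µM final) defines nonspecific binding.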

D(2) dopamine receptor [7] = target: D(2) dopamine receptor (Homo sapiens, UniProt P14416); test: […] Dopamine receptor D2 mitogenesis measured as [3H]thymidine incorporation in CHO p-5 cells expressing human D2 receptors
Outline: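 CHO p-5 cells transfected with human D2L are grown 2 days at 37 °C in medium with 10% calf serum, rinsed, and switched to serum-free medium plus compound in water. After 16-17 h, [³H]thymidine (1 µCi/well) is added for 4 h; cells are harvested onto filters and counted.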

D(1A) dopamine receptor = D(1A) dopamine receptor (Rattus norvegicus, UniProt P18901); format: cell membranes, Brain, Membrane
D(3) dopamine receptor = D(3) dopamine receptor (Homo sapiens, UniProt P35462); test: Binding affinity against human Dopamine receptor D3 in CHO-K1 cells using [3H]spiperone as radioligand; format: cell-based
D(2) dopamine receptor [8] = target: T1, D(2) dopamine receptor; test: Binding affinity against Dopamine receptor D2 in CHO-K1 cells using radioligand [3H]NPA binding assay; format: cell-based
Monkey = test: Compound was tested for inhibition of conditioned avoidance after administering perorally(po) in squirrel monkeys; format: functional; settings: Cebidae, in Saimiri
Rattus norvegicus [9] = test: Percent decrease of the firing rate of rat substantia nigra DA neurons at a dose of 2.5 mg/kg ip; format: functional; settings: route intraperitoneal
[10] = target: T3, 5-hydroxytryptamine receptor 1A (Rattus norvegicus, UniProt P19327); test: Binding affinity against serotonin 5-hydroxytryptamine 1A receptor using radioligand [3H]8-OH-DPAT binding assay
T3 sequence (P19327 whole entry): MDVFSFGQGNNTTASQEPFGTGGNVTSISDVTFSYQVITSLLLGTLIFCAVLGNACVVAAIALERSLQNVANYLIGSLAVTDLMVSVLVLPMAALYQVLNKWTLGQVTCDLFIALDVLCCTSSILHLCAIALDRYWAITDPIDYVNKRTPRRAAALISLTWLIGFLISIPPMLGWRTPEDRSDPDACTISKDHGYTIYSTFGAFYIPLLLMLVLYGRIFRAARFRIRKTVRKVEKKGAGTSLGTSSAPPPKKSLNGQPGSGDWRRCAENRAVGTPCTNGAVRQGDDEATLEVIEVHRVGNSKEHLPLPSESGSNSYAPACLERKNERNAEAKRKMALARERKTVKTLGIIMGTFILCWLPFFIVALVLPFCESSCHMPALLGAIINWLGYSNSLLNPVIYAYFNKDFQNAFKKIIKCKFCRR
Outline: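 Rat hippocampal membranes labelled with [³H]-8-OH-DPAT (0.4 nM final); nonspecific binding with 8-OH-DPAT (1 µM).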

D(4) dopamine receptor = target: T4, D(4) dopamine receptor (Homo sapiens, UniProt P21917); test: Binding affinity against human Dopamine receptor D4 in CHO-K1 cells using [3H]spiperone as radioligand; format: cell-based
T4 sequence (P21917 whole entry): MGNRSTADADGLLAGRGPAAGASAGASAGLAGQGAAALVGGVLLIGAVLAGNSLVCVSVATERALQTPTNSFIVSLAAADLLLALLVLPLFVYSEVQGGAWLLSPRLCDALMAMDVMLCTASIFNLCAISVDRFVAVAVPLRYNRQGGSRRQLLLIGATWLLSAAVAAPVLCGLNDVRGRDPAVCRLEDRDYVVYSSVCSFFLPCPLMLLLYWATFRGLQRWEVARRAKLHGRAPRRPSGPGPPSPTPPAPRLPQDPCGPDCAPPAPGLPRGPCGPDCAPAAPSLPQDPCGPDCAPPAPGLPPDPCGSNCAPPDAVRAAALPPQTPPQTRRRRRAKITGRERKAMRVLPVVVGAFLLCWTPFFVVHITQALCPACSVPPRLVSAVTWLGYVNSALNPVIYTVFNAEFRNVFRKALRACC
Outline: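 Human D4.2 receptor expressed in CHO K1 cells; [³H]spiperone 0.2 nM final; nonspecific binding defined with haloperidol 1.0 µM final.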

T1 sequence (P61169 whole entry): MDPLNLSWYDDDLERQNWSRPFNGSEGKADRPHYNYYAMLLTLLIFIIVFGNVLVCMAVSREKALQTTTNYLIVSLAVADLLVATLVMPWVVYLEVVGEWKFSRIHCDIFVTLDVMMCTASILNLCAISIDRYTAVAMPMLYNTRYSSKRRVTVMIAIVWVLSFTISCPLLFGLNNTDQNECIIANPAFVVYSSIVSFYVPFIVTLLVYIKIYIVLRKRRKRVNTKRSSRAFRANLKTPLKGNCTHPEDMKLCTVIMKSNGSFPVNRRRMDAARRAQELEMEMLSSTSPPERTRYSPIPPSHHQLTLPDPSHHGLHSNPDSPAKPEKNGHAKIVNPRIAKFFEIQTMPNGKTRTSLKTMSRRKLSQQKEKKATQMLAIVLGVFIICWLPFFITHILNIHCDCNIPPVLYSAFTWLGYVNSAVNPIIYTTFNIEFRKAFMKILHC
Chain of D(1A) dopamine receptor (P18901 whole entry): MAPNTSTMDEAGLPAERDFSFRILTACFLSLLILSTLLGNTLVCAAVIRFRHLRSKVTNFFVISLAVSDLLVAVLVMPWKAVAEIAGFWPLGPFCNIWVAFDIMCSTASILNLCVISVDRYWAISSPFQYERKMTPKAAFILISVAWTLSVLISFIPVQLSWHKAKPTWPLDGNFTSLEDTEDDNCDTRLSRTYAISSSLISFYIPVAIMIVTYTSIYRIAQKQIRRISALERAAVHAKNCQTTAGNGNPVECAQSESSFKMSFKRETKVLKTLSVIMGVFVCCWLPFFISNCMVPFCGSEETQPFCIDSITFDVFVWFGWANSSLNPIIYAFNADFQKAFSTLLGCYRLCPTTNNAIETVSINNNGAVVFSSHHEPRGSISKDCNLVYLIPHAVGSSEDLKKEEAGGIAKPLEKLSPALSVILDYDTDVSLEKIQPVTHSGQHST
Chain of D(2) dopamine receptor (Homo sapiens, UniProt P14416) (P14416 whole entry): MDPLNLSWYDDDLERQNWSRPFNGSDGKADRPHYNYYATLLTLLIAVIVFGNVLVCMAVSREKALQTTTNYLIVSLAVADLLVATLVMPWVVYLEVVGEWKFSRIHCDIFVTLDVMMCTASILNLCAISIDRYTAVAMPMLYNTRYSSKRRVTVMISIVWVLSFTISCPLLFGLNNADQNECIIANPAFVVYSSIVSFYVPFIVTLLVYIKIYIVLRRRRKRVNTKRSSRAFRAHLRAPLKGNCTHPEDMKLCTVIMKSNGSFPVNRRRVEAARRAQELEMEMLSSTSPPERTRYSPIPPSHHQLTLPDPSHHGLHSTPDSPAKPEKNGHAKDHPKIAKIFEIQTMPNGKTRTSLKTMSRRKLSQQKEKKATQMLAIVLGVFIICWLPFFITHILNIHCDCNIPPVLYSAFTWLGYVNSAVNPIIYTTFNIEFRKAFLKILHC
Chain of D(3) dopamine receptor (P35462 whole entry): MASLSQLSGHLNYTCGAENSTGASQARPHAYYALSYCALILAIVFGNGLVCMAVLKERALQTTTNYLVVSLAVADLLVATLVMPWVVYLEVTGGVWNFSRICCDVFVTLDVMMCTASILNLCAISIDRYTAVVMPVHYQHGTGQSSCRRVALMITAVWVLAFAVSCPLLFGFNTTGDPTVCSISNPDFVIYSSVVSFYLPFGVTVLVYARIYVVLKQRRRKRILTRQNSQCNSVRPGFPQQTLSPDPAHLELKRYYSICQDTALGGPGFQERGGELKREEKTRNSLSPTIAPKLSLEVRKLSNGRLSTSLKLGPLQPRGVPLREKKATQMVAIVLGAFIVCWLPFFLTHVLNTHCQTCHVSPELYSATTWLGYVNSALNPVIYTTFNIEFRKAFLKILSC

Row | Structure (SMILES) | ED50 (Rattus norvegicus [3]) [mg/kg] | Ki (D(2) dopamine receptor [4]) [nM] | also measured
1 | Nc1ccccc1C#CCCN1CC=C(c2ccccc2)CC1 | 23.9 | – | Ki (D(2) dopamine receptor [1]): 183 nM; ED50 (Mus musculus [2]): 1.6 mg/kg
2 | C(#Cc1cccnc1)CCCN1CC=C(c2ccccc2)CC1 | 4.3 | 56 | –
3 | C(#Cc1cnc2ccccc2c1)CCN1CC=C(c2ccccc2)CC1 | – | 30 | –
4 | C(#Cc1ccc2[nH]ccc2c1)CCN1CC=C(c2ccccc2)CC1 | 5.2 | 193 | ED50 (Mus musculus [5]): 1.2 mg/kg
5 | COc1ccc(C#CCCN2CC=C(c3ccccc3)CC2)cc1 | > 30 | 327 | ED50 (Mus musculus [5]): 3.3 mg/kg
6 | C(#Cc1cccnc1)CCN1CCN(c2ncccn2)CC1 | – | > 10000 | ED50 (Mus musculus [5]): > 30 mg/kg
7 | C(#Cc1ccccn1)CCN1CC=C(c2ccccc2)CC1 | 15.8 | 136 | –
8 | C(#Cc1cccnc1)CCN1CC=C(c2cccs2)CC1 | 5 | 255 | ED50 (Mus musculus [2]): 0.86 mg/kg
9 | C(#Cc1cncc2ccccc12)CCN1CC=C(c2ccccc2)CC1 | 3.8 | 73 | –
10 | C(#Cc1cnc2ccccc2c1)CCCN1CC=C(c2ccccc2)CC1 | 18.6 | – | –
11 | C(#Cc1cccnc1)CCN1CC=C(c2ccccc2)CC1 | 1.4 | 37 | Ki [6]: 14.1 nM; EC50 (D(2) dopamine receptor [7]): 1.7 nM; Ki (D(1A) dopamine receptor): 5000 nM; Ki (D(3) dopamine receptor): 20 nM; Ki (D(2) dopamine receptor [8]): 3.3 nM; ED50 (Monkey): 10.1 mg/kg; Decrease (Rattus norvegicus [9]): 100%; Ki [10]: 555 nM; Ki (D(4) dopamine receptor): 681 nM
12 | Fc1ccc(N2CCN(CCC#Cc3cccnc3)CC2)cc1 | 4.3 | 1670 | ED50 (Mus musculus [2]): 4.7 mg/kg
